Experiment [1] deals with Mycobacterium tuberculosis. Briefly: Antitubercular activity against Mycobacterium tuberculosis H37Ra. Type of experiment: functional. The method in brief: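 Microplate alamar blue assay with M. tuberculosis H37Ra as test organism; MIC recorded in µg/mL; isoniazid and kanamycin sulfate served as reference drugs.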
Another experiment deals with NCI-H187. Briefly: Cytotoxicity against human NCI-H187 cells after 72 hrs by SRB assay. In kind it is functional, cell-based. The conditions noted are these: NCI-H187, 72 h. The gist of the method: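 Small cell lung cancer NCI-H187 cells exposed at 37 °C for 72 h, then sulforhodamine B added for read-out; IC50 given in µg/mL; ellipticine as reference substance.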
Background: Sulforhodamine B stains cellular protein and so reports cell mass.

The values below come from ChEMBL document CHEMBL1142559, “ent-halimane diterpenes and a guaiane sesquiterpene from Cladogynos orientalis” (J Nat Prod, 2005).

Usually MIC stands for the least concentration at which growth counts as inhibited. The IC50 is the concentration that inhibits the measured activity by half. In experiment [1], `COC(=O)[C@@]1(C)CC(=O)C=C2[C@@]3(C)C=C(c4ccoc4)O[C@]21CC[C@H]3C` registered an MIC of less than 12.5 µg/mL. The molecule further yielded an IC50 in the experiment with NCI-H187 of less than 5 µg/mL.
In experiment [1], `C[C@@H]1CCC2=C(C[C@H]3C[C@]2(C)C(=O)O3)[C@@]1(C)CC(=O)c1ccoc1` showed a minimum inhibitory concentration (MIC) of less than 12.5 µg/mL. In the experiment with NCI-H187, this molecule had an IC50 of less than 5 µg/mL.
The like results for `C[C@@H]1CCC2=C(C[C@H]3C[C@]2(C)C(=O)O3)[C@@]1(C)CCc1ccoc1` were, in that order, less than 12.5 µg/mL and less than 5 µg/mL.
The matching figures for `C[C@@H]1CCC2=C(CCC[C@]2(C)C(=O)O)[C@@]1(C)CCc1ccoc1`: less than 12.5 µg/mL and less than 5 µg/mL.
